Data as given in paper PMC5360466 (Hepatology (Baltimore, Md.), 2017).
“Also recorded” adds a separate entry of the source.

Key:
RRV [1] = assay: RRV binding; assay type: cell-based; conditions: for effect on RRV-cholangiocyte binding: peptides at varying concentrations, 4°C
Outline: (§1)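 Confluent mouse or H69 cholangiocytes were pretreated with peptide (1 mM, or varying concentrations). Cells, medium and virus were chilled to 4°C, then inoculated and held 1 h at 4°C. Cells were washed twice and freeze/thawed twice. Bound virus (cell fraction) and unbound virus (washes plus inoculum) were titred by focus forming assay, and attached virus was expressed as % of inoculum. DGEA and GHRP peptides served as controls. Data are mean ± standard error, ANOVA.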

RRV [2] = conditions: negative control peptide; cited from earlier work
RRV [3] = assay: RRV replication; assay type: cell-based; conditions: for inhibition of RRV replication: mouse cholangiocytes pretreated with 1 mM peptide, Fig. 8D; for effect on RRV replication: mouse cholangiocytes pretreated with peptide, concentration not given, Fig. 4B
Outline: (§2)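 Mouse or H69 cholangiocytes were pretreated with peptide in DMEM (1 mM, or varying concentrations) and infected at 4°C, then incubated 18 h at 37°C. Infectious yield was measured by focus forming assay: serial dilutions at 37°C for 14-16 h, acetone fixation, guinea pig anti-rotavirus IgG (1:1000), then FITC anti-guinea pig IgG (1:500), with foci counted by UV microscopy. DGEA and GHRP served as controls.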

rotavirus = conditions: due to decreased viral entry; cited from earlier work
Ro1845 [4] = assay: Ro1845 binding assay in mouse cholangiocytes; assay type: cell-based, rotavirus, human strain; mouse cholangiocytes; conditions: mouse cholangiocytes pretreated with 1 mM peptide; Fig. 2A, 3B
Outline: as §1

RRV [5] = assay: RRV replication in human cholangiocytes; assay type: cell-based, rhesus rotavirus; human cholangiocytes (H69)
Outline: as §2

GRV [6] = assay: GRV viral yield in mouse cholangiocytes; assay type: cell-based, rotavirus, goat strain; mouse cholangiocytes; conditions: mouse cholangiocytes pretreated with 1 mM peptide; Fig. 2B
Outline: as §2

Ro1845 [7] = assay: Ro1845 viral yield in H69 cells; assay type: cell-based, rotavirus, human strain; human cholangiocytes (H69); conditions: Fig. 6D
Outline: as §2

GRV [8] = assay: GRV binding assay in H69 cells; assay type: cell-based, rotavirus, goat strain; human cholangiocytes (H69); conditions: Fig. 6C
Outline: as §1

RRV [9] = assay: RRV binding assay in human cholangiocytes; assay type: cell-based, rhesus rotavirus; human cholangiocytes (H69)
Outline: as §1

TUCH [10] = assay: TUCH binding assay in mouse cholangiocytes; assay type: cell-based, rotavirus, simian strain; mouse cholangiocytes; conditions: mouse cholangiocytes pretreated with 1 mM peptide; Fig. 2A, 3B
Outline: as §1

RRV [11] = assay: Murine model of biliary atresia; assay type: in vivo, BALB/c mice; conditions: bile ducts harvested 12 days after infection with RRV and peptide treatment; Fig. 5C
Ro1845 [12] = assay: Ro1845 binding assay in H69 cells; assay type: cell-based, rotavirus, human strain; human cholangiocytes (H69); conditions: Fig. 6C
Outline: as §1

TUCH [13] = assay: TUCH viral yield in H69 cells; assay type: cell-based, rotavirus, simian strain; human cholangiocytes (H69); conditions: Fig. 6D
Outline: as §2

TUCH [14] = assay: TUCH binding assay in H69 cells; assay type: cell-based, rotavirus, simian strain; human cholangiocytes (H69); conditions: Fig. 6C
Outline: as §1

GRV [15] = assay: GRV binding assay in mouse cholangiocytes; assay type: cell-based, rotavirus, goat strain; mouse cholangiocytes; conditions: mouse cholangiocytes pretreated with 1 mM peptide; Fig. 2A
Outline: as §1

Ro1845 [16] = assay: Ro1845 viral yield in mouse cholangiocytes; assay type: cell-based, rotavirus, human strain; mouse cholangiocytes; conditions: mouse cholangiocytes pretreated with 1 mM peptide; Fig. 2B, 3C
Outline: as §2

GRV [17] = assay: GRV viral yield in H69 cells; assay type: cell-based, rotavirus, goat strain; human cholangiocytes (H69); conditions: Fig. 6D
Outline: as §2

TUCH [18] = assay: TUCH viral yield in mouse cholangiocytes; assay type: cell-based, rotavirus, simian strain; mouse cholangiocytes; conditions: mouse cholangiocytes pretreated with 1 mM peptide; Fig. 2B, 3C
Outline: as §2

RRV [19] = assay: RRV binding in siRNA-transfected mouse cholangiocytes; assay type: cell-based, rhesus rotavirus; mouse cholangiocytes; conditions: 1 mM peptide, Fig. 8A
[20] = mouse cholangiocytes pretreated with 1 mM peptide, versus serum-free media, Fig. 3B, 4C, 8C
[21] = mouse cholangiocytes pretreated with peptide, concentration not given, Fig. 4A

PTAAGV
effect on RRV-cholangiocyte binding (RRV [1]; mouse cholangiocytes, Fig. 1B): did not interfere

ISRLY
effect on RRV binding (RRV [1]; [20]): maintained the ability to inhibit

VSRLY
effect on RRV binding (RRV [1]; [20]): maintained the ability to inhibit

GHRP
ability to inhibit RRV binding (RRV [2]): no ability to inhibit RRV binding

FSGIKSTIDAAKSMATNVMKKFKK [reference compound]
inhibition of RRV replication (RRV [3]): 42.43% | effect on RRV binding (RRV [1]; [20]): no effect | viral replication in MA104 cells treated with peptide (rotavirus): reduced viral replication

VSRAY
effect on RRV binding (RRV [1]; [20]): unable to exhibit such inhibition

VVRLY
effect on RRV binding (RRV [1]; [20]): unable to exhibit such inhibition

VSRLA
effect on RRV binding (RRV [1]; [20]): maintained the ability to inhibit

TRTRVSRLY
effect on Ro1845 binding (Ro1845 [4]): no effect | inhibition of RRV replication (RRV [3]): 44.53% | effect on RRV replication (RRV [3]): significantly inhibiting | RRV replication within human cholangiocytes, of control (RRV [5]; H69 cells, 1 mM peptide, Fig. 6B): 57.9% | effect on RRV viral yield in H69 cells (RRV [5]; strain comparison, Fig. 6D): reduced viral yields | reduction of GRV viral yield, of control (GRV [6]): 35.51% | effect on Ro1845 viral yield in H69 cells (Ro1845 [7]): no decrease in yield | effect on GRV binding to H69 cells (GRV [8]): able to block | RRV binding to human cholangiocytes, of control (RRV [9]; H69 cells, 1 mM peptide, Fig. 6A): 65.9% | effect on RRV binding to H69 cells (RRV [9]; strain comparison, Fig. 6C): able to block | effect on TUCH binding (TUCH [10]): no effect | histology of extrahepatic bile ducts (hematoxylin and eosin) (RRV [11]): mild inflammation with a patent lumen | effect on Ro1845 binding to H69 cells (Ro1845 [12]): no effects | effect on TUCH viral yield in H69 cells (TUCH [13]): no decrease in yield | effect on RRV binding (RRV [1]; [20]): significantly reduced | inhibition of RRV binding compared with control (RRV [1]; mouse cholangiocytes pretreated with 1 mM peptide, Fig. 2A): 45.13% | effect on RRV binding (RRV [1]; [21]): significantly inhibiting | effect on TUCH binding to H69 cells (TUCH [14]): no effects | inhibition of GRV binding compared with control (GRV [15]): 41.27% | effect on Ro1845 replication / viral yield (Ro1845 [16]): no reduction in viral yield; also recorded: no effect | effect on GRV viral yield in H69 cells (GRV [17]): reduced viral yields | effect on TUCH replication / viral yield (TUCH [18]): no reduction in viral yield; also recorded: no effect

MRTRVSGLY
effect on Ro1845 binding (Ro1845 [4]): no effect | effect on TUCH binding (TUCH [10]): no effect | effect on RRV binding (RRV [1]; [20]): no effect | effect on Ro1845 replication / viral yield (Ro1845 [16]): no effect | effect on TUCH replication / viral yield (TUCH [18]): no effect

MRTRVSRLY
effect on RRV replication (RRV [3]): significantly inhibiting | effect on RRV binding (RRV [1]; [21]): significantly inhibiting

SSASAW
histology of extrahepatic bile ducts (hematoxylin and eosin) (RRV [11]): complete obstruction of their bile ducts | effect on RRV-cholangiocyte binding (RRV [1]; mouse cholangiocytes, Fig. 1B): did not interfere

KTKIDRSTQISPNTLPD [reference compound]
inhibition of RRV replication (RRV [3]): 54.50% | effect on RRV binding (RRV [1]; [20]): no effect | viral replication in MA104 cells treated with peptide (rotavirus): reduced viral replication

DGEA [reference compound]
effect on Ro1845 binding (Ro1845 [4]): significantly inhibited | effect on TUCH binding (TUCH [10]): significantly inhibited | effect on RRV binding (RRV [1]; [20]): significantly inhibited | RRV binding, percent of control (positive control) (RRV [1]; mouse cholangiocytes, concentration not given, Fig. 1B): 61.40% | effect on Ro1845 replication / viral yield (Ro1845 [16]): significantly inhibited | peptide blocking of RRV binding in negative control siRNA cholangiocytes (RRV [19]): remained sensitive to DGEA blocking | effect on TUCH replication / viral yield (TUCH [18]): significantly inhibited

VSGLY
effect on RRV binding (RRV [1]; [20]): unable to exhibit such inhibition

VRTRISGLY
effect on Ro1845 binding (Ro1845 [4]): no effect | effect on TUCH binding (TUCH [10]): no effect | effect on RRV binding (RRV [1]; [20]): no effect | effect on Ro1845 replication / viral yield (Ro1845 [16]): no effect | effect on TUCH replication / viral yield (TUCH [18]): no effect
